Source: PubChem BioAssay (SRMLSC)
HCT116 bCat-KO = primary screen for growth suppressors in beta-catenin knockout HCT116 cells (colon tumor, human); 1.5% of 140,000 active; viability, % at 10 µM; HCT116 beta-catenin knockout viability, CellTiter-Glo, 60 h; active compounds read low;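 active = viability at or under a set limit, the compound median less 4 SD, cut at about 6% in these data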;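 note: 0% = Hyamine 1622 control at 20 µM and 100% = untreated cell control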
H69AR growth 86K = proliferation blockers of H69AR lung cancer cells, primary screen, cell-based, human, 86K library; viability, % at 10 µM; 6% of 85,000 active; AID 598, 2007; H69AR lung tumor viability, ATP luminescence, 72 h; active compounds read low;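 active = viability at or below 40%; inactive = viability above 40%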;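 note: multidrug resistant small cell line overexpressing MRP-1 efflux transporter; 100% = mean luminescence of untreated control wells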
HUVEC inhibit = inhibitors of HUVEC proliferation, primary screen, cell-based, 384-well. AID 648, 2007. CellTiter-Glo luminescence, 72 h; active compounds read low. viability, % at 10 µM (by protocol). 1.1% of 86,000 active;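 active = viability at or below 30%; inactive = viability above 30%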;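 note: 100% = median luminescence of DMSO-only cell control wells on each plate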
PTEN del growth = growth suppression of PTEN-null HCT116, primary screen, cell-based, CellTiter-Glo; HCT116 PTEN-null viability, 60 h; active compounds read low; viability, % at 10 µM; 1.2% of 140,000 active;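 active = viability at or below a set limit, 4 SD under the median of all tested compounds, cut at about 3.7% in these data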;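 note: PTEN knockout HCT116 line with beta catenin targeted HCT116 as companion control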
Lung fibro prol = antiproliferative effect on LL 47 fibroblasts – human, LL 47 cells, CellTiter-Glo luminescence, primary screen | LL 47 human lung fibroblast viability, ATP luminescence; active compounds read low | viability, % at 10 µM | 1.1% of 85,000 active;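 active = viability at or below 50% in the single dose screen; inactive = viability above 50%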;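 note: compound exposure lasted 72 h before the ATP readout; 100% = median luminescence of untreated cell-only wells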
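Signal: luminescent ATP detection, CellTiter-Glo; assay system: LL 47 human lung fibroblasts; input: 1,150 cells/well; incubation: overnight cell rest, 72 h compound treatment at 37 °C; measure: % viability versus median cells-only luminescence; medium: IMEM growth medium with 15% fetal bovine serum; dosing: compound addition at 0.1% DMSO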
An asterisk follows results filed as active; · = no result shown. The full list was thinned out, with hits kept by preference.

SMILES	HCT116 bCat-KO	H69AR growth 86K	HUVEC inhibit	PTEN del growth	Lung fibro prol
Cc1nc(Sc2nnnn2C)c2c3c(sc2n1)CCC3	23.6	22.6*	45.5	19.9	33.0*
CCOC(=O)c1[nH]c2ccc(OC)cc2c1NC(=O)c1nonc1C	94.6	94.2	100.5	100.3	101.8
CCOC(=O)C1CCN(Cc2ccccc2C(F)(F)F)CC1	81.0	99.8	90.1	106.3	98.1
CCO/C(C)=C1\C(=O)N(CC)c2ccccc21	109.4	80.7	91.3	93.9	99.2
C=CCn1c(SCC(=O)Nc2sccc2C(N)=O)nc2sc(CC)cc2c1=O	70.7	39.8*	73.1	74.5	85.5
N#CC1=C(N)NC(SCc2ccccc2)=C(C#N)C12CCCCC2	15.8	10.7*	26.4*	37.0	60.0
CCCc1[nH]nc2c1C(c1cn[nH]c1-c1ccc(F)cc1)C(C#N)=C(N)O2 (stereo not drawn)	69.3	31.9*	74.2	61.0	75.0
Oc1c(I)cc(Cl)c2cccnc12	17.6	8.3*	12.1*	7.5	70.0
Cc1cccc(-c2nsc(SCC(=O)c3ccc(Cl)cc3)n2)c1	96.9	·	·	88.7	·
CC(=O)Nc1ccc(S(=O)(=O)N2CCOCC2)cc1	89.8	94.7	103.0	94.0	112.9
CCSc1ccccc1C(=O)n1nnc2ccccc21	94.8	12.0*	80.9	98.3	86.4
C/C(=N\Nc1cc(Cl)nc(C)n1)c1ccc(Cl)c(Cl)c1	90.0	·	·	82.6	·
Cc1cc(C)n(CC(O)Cn2c3ccc(Cl)cc3c3cc(Cl)ccc32)c(=O)n1 (stereo not drawn)	79.4	59.5	50.8	80.6	90.5
COc1cc(C(=O)O/N=C2/C=C(C)C(=O)C=C2C)cc(OC)c1OC	3.6*	·	·	6.3	·
Oc1ccc(Br)cc1-c1cc(-c2ccccc2F)[nH]n1	39.0	55.7	82.2	38.9	80.4
CC1(C)CC(=O)C(C2(O)C(=O)N(Cc3ccccc3)c3ccccc32)CO1 (stereo not drawn)	14.3	17.0*	76.3	12.2	97.4
COc1ccc(Oc2ccc(/C=C/C(=O)c3cccc(OC)c3)cc2[N+](=O)[O-])cc1	2.0*	·	·	1.9*	·
Cc1cc(C)n(-c2nc(Nc3ccccc3C)nc(-n3nc(C)cc3C)n2)n1	88.4	54.1	74.1	80.8	23.4*
O=C(C[n+]1cc(-c2ccccc2)n2c1CCC2)Nc1nc(-c2ccccc2)cs1	85.2	·	·	73.3	·
O=S(=O)(c1ccc(OCC(O)CN2CCC(Cc3ccccc3)CC2)cc1)N1CCOCC1 (stereo not drawn)	72.4	84.5	89.0	74.2	·
CN(C)c1ccc(C(=O)c2ccc(N(C)C)c(N)c2)cc1N	77.8	21.6*	78.2	87.2	85.2
c1ccc(-c2nnnc3ccccc23)cc1	59.9	·	·	78.0	·
O=C(C1CCCN(S(=O)(=O)Cc2ccccc2)C1)N1CCC(Cc2ccccc2)CC1 (stereo not drawn)	76.9	26.3*	86.4	83.6	99.2
Cc1ccccc1/C=N/Nc1ccnc2cc(Cl)ccc12	10.9	·	·	6.5	·
Cc1cc(N2CCC(N(C)C3CCCC3)CC2)nc2cc(O)ccc12	75.5	1.1*	75.7	77.6	66.1
SMILES	HCT116 bCat-KO	H69AR growth 86K	HUVEC inhibit	PTEN del growth	Lung fibro prol
COc1ccccc1C(=O)N1CCCC(c2nc(-c3cc(OC)c(OC)c(OC)c3)no2)C1 (stereo not drawn)	93.5	60.8	90.8	90.8	96.4
CCOc1ccc2cc(C#N)c(SCC(=O)N3CCC(C)CC3)nc2c1	36.6	23.3*	47.5	44.5	78.9
O=C(CSc1nnc([C@@H]2CCCN2)o1)c1ccc(Cl)cc1	98.0	93.3	90.0	95.4	96.5
CC(C)CCNC(=O)C1CC(c2cccc([N+](=O)[O-])c2)=NO1 (stereo not drawn)	89.4	·	·	99.0	·
Cc1ccccc1-c1nc(-c2ccc(NC(=O)c3ccc(Br)o3)cc2)no1	62.8	82.8	109.7	63.0	107.6
COc1cccc(N(C(=O)c2ccco2)C(C(=O)NC2CCCC2)c2cccnc2)c1 (stereo not drawn)	101.9	100.6	95.3	101.0	98.3
O=C(Nc1ccc(NC(=O)C2CCCCC2)nc1)c1ccco1	99.7	80.5	89.0	89.2	104.6
COc1cc(/C=N/Nc2nnc3c(n2)[nH]c2ccccc23)ccc1O	94.2	·	·	103.8	·
O=C(NCc1ccco1)C1CCN(C(=O)c2cc3sccc3n2Cc2ccc(Cl)cc2)CC1	5.7*	64.7	88.3	4.8	88.5
CN1c2ccccc2C(C)(C)C12CC(c1ccc(Cl)c(S(=O)(=O)N3CCCC3)c1)=NO2 (stereo not drawn)	72.8	·	·	81.9	·
CCCNC1=C(N(C(C)=O)c2cccc(F)c2)C(=O)c2ccccc2C1=O	1.0*	·	·	0.8*	·
CCc1ccccc1NC(=O)c1ccc(-n2c(C)ccc2C)cc1	3.8*	·	·	4.0	·
CCCN(CCC)S(=O)(=O)c1ccc(C(=O)Nc2nc3c(s2)CCc2ccccc2-3)cc1	3.1*	·	·	2.9*	·
CNc1sc(C(=O)c2cccs2)c(N)c1-c1nc2ccccc2s1	79.5	62.6	59.8	81.4	83.0
CC1(C)Cc2c(sc(NC(=O)c3ccco3)c2C#N)C(C)(C)N1	·	82.8	94.5	·	104.1
N=c1n(CCN2CCCC2)c2ccccc2n1CC(O)c1ccco1 (stereo not drawn)	92.4	84.1	86.2	86.0	97.3
Cc1ccc(S(=O)(=O)c2c(N)n(CCC(C)C)c3nc4ccccc4nc23)cc1	8.5	91.9	65.4	2.6*	95.2
c1ccc(OCc2nn3c(-c4ccco4)nnc3s2)cc1	92.1	84.4	109.4	98.8	110.5
Cc1ccc(-c2cc(-c3ccccc3Cl)[nH]n2)c(O)c1	26.4	1.9*	36.2	44.2	66.2
Cn1c(C(=O)N2CCCC(C(=O)NCc3cccs3)C2)cc2sccc21 (stereo not drawn)	85.4	87.8	89.3	90.4	93.1
Cc1ccc(C(C(=O)NC(C)(C)C)N(C(=O)c2csnn2)C2CC2)cc1 (stereo not drawn)	93.8	87.3	94.1	103.0	96.9
Cn1c(CNc2cccc(Cl)c2)nnc1SCC(=O)OC1CCCCC1	103.6	105.8	18.8*	94.1	82.0
COc1ccc(-c2nc3cnccn3c2Nc2ccc3c(c2)OCO3)cc1	70.5	24.0*	78.3	63.6	83.9
CC(C)(C)c1ccc(-c2nnc(SCC(=O)O)n2N)cc1	91.2	88.5	97.3	99.6	44.0*
CCN1CCN(c2ccc(NC(=O)c3cccc(OCc4ccccc4)c3)cc2)CC1	7.6	44.4	46.1	3.5*	77.9
Cc1ccc(C(=O)CC2(O)C(=O)N(Cc3ccccc3Cl)c3ccccc32)o1 (stereo not drawn)	22.9	18.5*	81.9	14.4	89.1
CCc1ccc2[nH]c(=O)c(CN(CCCN3CCOCC3)C(=O)Nc3ccc(F)cc3)cc2c1	87.5	33.8*	76.7	81.0	93.8
